Measured values as given in the RNAGym collection of RNA variant scans (doi:10.1126/science.aae0568).
This sample holds only a part of the variants without activity.

B1: tRNA (parent)
chain: GUUCCGUUGGCGUAAUGGUAACGCGUCUCCCUCCUAAGGAGAAGACUGCGGGUUCGAGUCCCGUACGGAACG

Variants of: B1
Experiment: yeast fitness relative to wild type (ratio to wild type); higher = fitter; tRNA-Arg(CCU), competitive growth, 37 C, YPD
In short: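 Variants of the tRNA-Arg(CCU) gene, chemically synthesised with a 3% per-site mutation rate at 69 sites, were placed at the native genomic locus in Saccharomyces cerevisiae. The pooled strains were competed in YPD at 37°C for 24 hours in six parallel replicates. Gene amplicons from the start population and from each end population were read by 100-nucleotide paired-end sequencing. Darwinian fitness relative to wild type came from changes in genotype frequencies; genotypes needed ≥ 100 starting reads, and estimates < 0.5 were set to 0.5.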

| Variant | yeast fitness |
| --- | --- |
| G12C C27U C62G | ≤ 0.5 |
| U13A A20C C46U | 0.844 |
| U13A A21C A37G A42G | ≤ 0.5 |
| U13A C24U G41U U47C | ≤ 0.5 |
| G12C G25A G41C | 0.591 |
| U13A A37G G41C | ≤ 0.5 |
| G12C C31G G51A C55G G68C | 0.627 |
| G12C C66G | 0.657 |
| G12C C66U | 0.743 |
| G12C U13G A15C A36U | ≤ 0.5 |
| U13A A21C A42G C62A A69U | ≤ 0.5 |
| U13A A21U C22G C31A G50A | ≤ 0.5 |
| U13A C22U G51A C62G G63C C66G A69U | ≤ 0.5 |
| U13A A14G A37C G50C G51C | 0.566 |
| U13A A15C C33G C49U C61U | 0.574 |
| U13A A20C C22G | ≤ 0.5 |
| G12C G58A A65U | 0.72 |
| G12C G51C U59G | ≤ 0.5 |
| U13A A37C G41A U47A U59C | ≤ 0.5 |
| G12C U19A C27G C49G C61U | ≤ 0.5 |
| U13A C27G A40G G41C A69U | 1.07 |
| G12C C22G C29A A43G | ≤ 0.5 |
| U13A C22A C27U A42U | ≤ 0.5 |
| G12C G48A A69U | 0.836 |

| Variant | yeast fitness |
| --- | --- |
| G12C C30G A37U G41A | ≤ 0.5 |
| G12C G17A C46G | 0.584 |
| G12C G41A A65C | ≤ 0.5 |
| G12C C22G G23A A37C A43C A65U | ≤ 0.5 |
| G12C C24G C27U A43U A69U | 0.625 |
| U13A C24U U59C | 0.55 |
| G12U A36G A69U | 0.733 |
| U13A A21C G38A A40U G50C C60G A70G | ≤ 0.5 |
| G12C C24U A42U C46A C55U C61G A69C | ≤ 0.5 |
| U13A C27U G56A | 0.97 |
| G12C G67U | 0.767 |
| G12C G17A U28A C49A | ≤ 0.5 |
| U13A A14U A40C | 0.556 |
| U13A C27U A57G C66U | ≤ 0.5 |
| G12C C24U C30U C60A | ≤ 0.5 |
| U13A A20G G41A G51C | 0.532 |
| G12C C34A A70U | ≤ 0.5 |
| G12C C29U A36U | ≤ 0.5 |
| U13A A15G G48A A65G | 0.581 |
| U13A A70U | 1.04 |
| U13A A70G | 0.937 |
| U13A A70C | 1.03 |
| G12C C66G A69U | ≤ 0.5 |
| U13A A14U A20U | 0.835 |

| Variant | yeast fitness |
| --- | --- |
| G12C C33G G44C C49U | 0.539 |
| U13A C24A C61A A69U | 0.505 |
| G12C G25A A45C | 0.543 |
| G12C G25A U54C | 0.635 |
| G12U A15G | 0.814 |
| G12C C27U G39A | ≤ 0.5 |
| U13A C22G C31G C61A G67A | ≤ 0.5 |
| G12C U16A C60G C61U G63A G68A | ≤ 0.5 |
| G12C U16A C24G G58C | 0.567 |
| U13A A42U | 1.03 |
| U13A A20C C46U A70U | 0.589 |
| G12C C31A | 0.774 |
| G12C C31G | 0.818 |
| G12C C31U | 0.876 |
| U13A A37U G67C | 0.645 |
| G12C C24U G48C A69C | ≤ 0.5 |
| U13A A36U A45U G52C A57U | ≤ 0.5 |
| G12C G44A | 0.879 |
| U13A C27U C62U | 0.786 |
| G12C U13C A20C C24G G39C U64A | ≤ 0.5 |
| U13A A15G C31G G58C | ≤ 0.5 |
| G12C G25C | 0.762 |
| G12C C22U U54C A65U | 0.531 |
| G12C G52A | 0.745 |

| Variant | yeast fitness |
| --- | --- |
| G12C G52C | 0.563 |
| U13A C29A C31G | 0.524 |
| G12C G48A | 1.01 |
| G12C G48C | 0.787 |
| G12C C33U G50C A70U | 0.509 |
| U13A C30G C61U G68A | ≤ 0.5 |
| U13A C30G U54C | ≤ 0.5 |
| U13A A15G A21C C22G C30G A37U | 0.636 |
| G12C C27G C30A | ≤ 0.5 |
| G12C G18C C66U | 0.528 |
| U13A A43U | 0.855 |
| G12C G25C G39C | ≤ 0.5 |
| G12C C62G A65C | ≤ 0.5 |
| G12C G51A U59A C62G | ≤ 0.5 |
| U13A A42C G68C | 0.529 |
| U13A A37C G56A | ≤ 0.5 |
| U13A A21C C24A G25C C49U | ≤ 0.5 |
| G12C U47A G68C | 0.533 |
| G12C U35G G58A G67A | 0.706 |
| U13A A37U G68A | 0.637 |
| G12C G25A U35C | 0.552 |
| U13A A37U G41C U59C | ≤ 0.5 |
| U13A A21C G52A | ≤ 0.5 |
| G12C C61G C62U | 0.605 |

| Variant | yeast fitness |
| --- | --- |
| G12C G18C C27A G38C C49G | ≤ 0.5 |
| G12C G18A | 0.823 |
| G12C U26C A43C | 0.741 |
| U13A C29G A42C C62G | ≤ 0.5 |
| G12C C27U C33G G38C | ≤ 0.5 |
| G12C C27A A37G C49U G63A | ≤ 0.5 |
| G12C C22G G23A A37C A43C G68A | ≤ 0.5 |
| G12C U16A G23C C29A A45C G68A | 0.748 |
| U13A A15U U16A A36U G44C G56A | ≤ 0.5 |
| U13A A40G A57U G68A | 0.524 |
| U13A A14U C22G A45U | 0.507 |
| G12C U28C U59A | 0.586 |
| G12C U16A C49G | 0.593 |
| G12C C30U C31U | 0.611 |
| G12C G23C C49G A57U A65C | ≤ 0.5 |
| U13A C22U C46U | 1.06 |
| G12C C33G G44C | 0.572 |
| G12C G17A C49U U59C | ≤ 0.5 |
| G12C C30G C62A | ≤ 0.5 |
| G12C G39C A43G | ≤ 0.5 |
| U13A A42G U47A | 0.542 |
| U13A C29U A40C A69U | ≤ 0.5 |
| U13A A21C U54G C66U | ≤ 0.5 |
| U13A C22U U35A C60U C61A | ≤ 0.5 |

| Variant | yeast fitness |
| --- | --- |
| U13A C22G G25C C27U C30G C55A A69U | 0.572 |
| U13A A45C G48A | 1.26 |
| G12U C24A G44A A65U | ≤ 0.5 |
| G12C C22U C60U G68C | ≤ 0.5 |
| G12C U13A G18C U32A G52A | ≤ 0.5 |
| G12C C62U | 0.776 |
| U13A C22G C24A G39C A43C G44C U47C C61U | ≤ 0.5 |
| U13A C27G A42U A57C | ≤ 0.5 |
| U13A C30U G58C | ≤ 0.5 |
| U13A A21G C60G C66G | 0.756 |
| G12C C24U A43C | ≤ 0.5 |
| U13A C30A | 1.11 |
| G12C C46U G51C U64A | ≤ 0.5 |
| G12C C29G U53A | 0.609 |
| G12C C30U A36C A40U | ≤ 0.5 |
| G12C C27A | 0.814 |
| G12C G17A C46G C49U | ≤ 0.5 |
| G12C U16A C27G A36G C46U C61U G68A | ≤ 0.5 |
| G12C U16A C24G G48C | ≤ 0.5 |
| G12C C61A A65U | ≤ 0.5 |
| G12C U13C C27U C62G | ≤ 0.5 |
| G12C G39A | 0.75 |
| G12C G41C A57G | 0.562 |
| G12C G39C G50C C61G | ≤ 0.5 |

| Variant | yeast fitness |
| --- | --- |
| U13A C22A A65G | 1.06 |
| G12C G68C | 0.823 |
| G12C U47G | 0.602 |
| G12C U47A | 0.596 |
| U13A C22U A57U | ≤ 0.5 |
| U13A A45G G67U | 0.629 |
| U13A C24U C55A G58C | ≤ 0.5 |
| G12C U28G A37G G41A G48A | 0.549 |
| U13A A21G G63A | 0.652 |
| U13A A15G | 0.932 |
| U13A A69G | 1.07 |
| U13A A15C C33G G52A | ≤ 0.5 |
| G12C C31U U59A | 0.6 |
| G12C C27U C33A A45C U54A | ≤ 0.5 |
| G12C C30U U59A | ≤ 0.5 |
| G12C G48C G58A | 0.804 |
| G12C U35G A69C | 0.571 |
| G12C U35A G41C | ≤ 0.5 |
| G12C U28A G56A A57C | ≤ 0.5 |
| U13A A21C C29U C66A | ≤ 0.5 |
| G12C U28G A37G G41A G48A A65U C66U | ≤ 0.5 |
| G12C G17C C22A U32A C34A A65C | ≤ 0.5 |
| U13A C30U C33A U35C | 0.558 |
